Measurements gathered from unrelated publications.
Each line is one published result; the experiments were not run side by side.
Sample: plasma

SMILES	species	route	dose	setting	endpoint	result
Cc1cc(Nc2cc(N3CCN(C)CC3)nc(/C=C/c3ccccc3)n2)n[nH]1	human	oral	350 mg/m²	patients	Vd/F	2340 L
c1cnc2ccc(Nc3nc(NC4CC4)c4nc[nH]c4n3)cc2c1	human	oral	200 mg/m²	patients	Vd/F	267 L
CCNCCCNC/C=C\CNCCCNCC	human	intravenous	100 mg	patients, infusion	Vd	1.17 L/kg
CO[C@H]1CC[C@H](N2C(=O)CNc3ncc(-c4ccc(C(C)(C)O)nc4)nc32)CC1	human	oral	7.5 mg	patients	Vd/F	235 L
C[C@@]1(c2cc(NC(=O)c3ccc(C#N)cn3)ccc2F)C=CSC(N)=N1	human	oral	150 mg	single dose	Vd/F	247 L
COc1ccc([C@@H]2CN(C(=O)[C@@H](O)CO)C[C@@]2(C)[C@@H](C)O)cc1OC1CN(c2ccc(C)cn2)C1	human	oral	10 mg	single dose, healthy volunteers	Vd/F	57.6 L
COc1cc(C(=O)NC2CCN(C)CC2)c(F)cc1Nc1ncc(C(F)(F)F)c(Oc2cccc3c2C(=O)N(C)C3)n1	human	oral	25 mg	single dose, patients	Vd/F	331 L
CC(C)(Sc1ccncc1-c1ccc(C#N)c2ccccc12)C(=O)O	male human	oral	40 mg	single dose, fasted, healthy volunteers	Vd/F	280 L
